14 compounds from ChEMBL document CHEMBL3352149, “Promiscuity and selectivity in covalent enzyme inhibition: a systematic study of electrophilic fragments” (J Med Chem, 2014) can be followed below.

The test system of experiment [1] is Escherichia coli. In words: Inhibition of wild-type Escherichia coli MurC compound preincubated for 10 mins before substrate addition at 25 uM measured after 15 mins by LC-MS method. The procedure, abridged: (§1)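 E. coli wild-type enzyme (4 nM) was preincubated with 25 μM compound for 10 min at 37 °C. Enzymatically generated nucleotide-sugar substrate (~200 μM) plus ATP (~200 μM), or NADPH 200 μM for MurB, was added for 10 min. Reactions were started with amino-acid cosubstrate (MurC–F) or EP-UNAG (MurB), run 15 min at 37 °C, and quenched with formic acid. Product was measured by negative-ESI LC-MS EIC peak area. MgCl2: MurC 10, MurD/E 2, MurF 5 mM; MurB had 5 mM KCl. All in 50 mM NH4HCO3, 0.07% BSA, 1% DMSO; triplicate.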

The test system of experiment [2] is Escherichia coli. In words: Inhibition of wild-type Escherichia coli MurF compound preincubated for 10 mins before substrate addition at 25 uM measured after 15 mins by LC-MS method. The procedure, abridged:
as §1

Experiment [3] relates to Escherichia coli. In words: Inhibition of wild-type Escherichia coli MurD compound preincubated for 10 mins before substrate addition at 25 uM measured after 15 mins by LC-MS method. The procedure, abridged: as §1
For experiment [4], the system named is Escherichia coli. Put plainly: Inhibition of wild-type Escherichia coli MurA compound preincubated for 10 mins before substrate addition at 25 uM measured after 15 mins by LC-MS method.
Experiment [5] addresses Genome polyprotein (dengue virus type 2) (UniProt P12823). Put plainly: Inhibition of Dengue virus serotype 2 NS2B-NS3 protease at 50 uM.
Experiment [6] deals with Escherichia coli. In words: Inhibition of wild-type Escherichia coli MurE compound preincubated for 10 mins before substrate addition at 25 uM measured after 15 mins by LC-MS method. The procedure, abridged:
as §1

Experiment [7] has as its target Methionine aminopeptidase 1 (Homo sapiens) (UniProt P53582). In words: Inhibition of human MetAP at 25 uM after 20 mins by HPLC analysis. The procedure, abridged: (§2)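 Endpoint assay. Enzyme (50 nM) was preincubated with 25 μM compound for 20 min at 37 °C in 50 mM Tris pH 7.5, 100 mM NaCl, 100 μM CoCl2, 0.075% BSA. MGMM substrate (400 μM) was then added for 15 min (human MetAP-1) or 20 min (E. coli MetAP). Reactions were stopped with TFA. GMM product was quantified by RP-HPLC, UV 214 nm. Triplicate.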

The test system of experiment [8] is Escherichia coli. In words: Inhibition of wild-type Escherichia coli MurB compound preincubated for 10 mins before substrate addition at 25 uM measured after 15 mins by LC-MS method. In short, it runs like this:
as §1

Experiment [9] in a line: GSH reactivity of the compound assessed as adducts formation by RP-HPLC analysis. The procedure, abridged: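 Fresh aqueous glutathione (10 mM solution) was added to 50 mM Tris-maleate buffer, pH 7.5. The reaction was started with compound from 10 mM DMSO stock (final 250 μM). Mixtures were followed by reversed-phase HPLC on an ODS column with a gradient to 100% B; rate constants are given in l·mol⁻¹·s⁻¹.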

Experiment [10] deals with Escherichia coli. Put plainly: Inhibition of Escherichia coli MetAP at 25 uM after 20 mins by HPLC analysis. In short, it runs like this:
as §2

Experiment [11] has as its target Genome polyprotein (West Nile virus) (UniProt P06935). In words: Inhibition of West Nile virus NS2B-NS3 protease at 50 uM.
The target in the next experiment is Prothrombin (Bos taurus) (UniProt P00735). In words: Inhibition of Bovine thrombin using Boc-Val-Pro-Arg-AMC as substrate compound preincubated at 25 uM for 15 mins by fluorescence assay. In short, it runs like this: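 Bovine thrombin (final 10 nM) was preincubated 15 min with 25 μM compound in 50 mM Tris-HCl pH 7.5, 150 mM NaCl, 0.05% Tween 20. The reaction was started with Boc-Val-Pro-Arg-AMC (50 μM final). Fluorescence (ex 355/em 460 nm) was monitored continuously for 10 min; activity taken as slope (RFU/s). Triplicate.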

Bounds are passed on as bounds.

Chain of Genome polyprotein (West Nile virus) (P06935 whole entry): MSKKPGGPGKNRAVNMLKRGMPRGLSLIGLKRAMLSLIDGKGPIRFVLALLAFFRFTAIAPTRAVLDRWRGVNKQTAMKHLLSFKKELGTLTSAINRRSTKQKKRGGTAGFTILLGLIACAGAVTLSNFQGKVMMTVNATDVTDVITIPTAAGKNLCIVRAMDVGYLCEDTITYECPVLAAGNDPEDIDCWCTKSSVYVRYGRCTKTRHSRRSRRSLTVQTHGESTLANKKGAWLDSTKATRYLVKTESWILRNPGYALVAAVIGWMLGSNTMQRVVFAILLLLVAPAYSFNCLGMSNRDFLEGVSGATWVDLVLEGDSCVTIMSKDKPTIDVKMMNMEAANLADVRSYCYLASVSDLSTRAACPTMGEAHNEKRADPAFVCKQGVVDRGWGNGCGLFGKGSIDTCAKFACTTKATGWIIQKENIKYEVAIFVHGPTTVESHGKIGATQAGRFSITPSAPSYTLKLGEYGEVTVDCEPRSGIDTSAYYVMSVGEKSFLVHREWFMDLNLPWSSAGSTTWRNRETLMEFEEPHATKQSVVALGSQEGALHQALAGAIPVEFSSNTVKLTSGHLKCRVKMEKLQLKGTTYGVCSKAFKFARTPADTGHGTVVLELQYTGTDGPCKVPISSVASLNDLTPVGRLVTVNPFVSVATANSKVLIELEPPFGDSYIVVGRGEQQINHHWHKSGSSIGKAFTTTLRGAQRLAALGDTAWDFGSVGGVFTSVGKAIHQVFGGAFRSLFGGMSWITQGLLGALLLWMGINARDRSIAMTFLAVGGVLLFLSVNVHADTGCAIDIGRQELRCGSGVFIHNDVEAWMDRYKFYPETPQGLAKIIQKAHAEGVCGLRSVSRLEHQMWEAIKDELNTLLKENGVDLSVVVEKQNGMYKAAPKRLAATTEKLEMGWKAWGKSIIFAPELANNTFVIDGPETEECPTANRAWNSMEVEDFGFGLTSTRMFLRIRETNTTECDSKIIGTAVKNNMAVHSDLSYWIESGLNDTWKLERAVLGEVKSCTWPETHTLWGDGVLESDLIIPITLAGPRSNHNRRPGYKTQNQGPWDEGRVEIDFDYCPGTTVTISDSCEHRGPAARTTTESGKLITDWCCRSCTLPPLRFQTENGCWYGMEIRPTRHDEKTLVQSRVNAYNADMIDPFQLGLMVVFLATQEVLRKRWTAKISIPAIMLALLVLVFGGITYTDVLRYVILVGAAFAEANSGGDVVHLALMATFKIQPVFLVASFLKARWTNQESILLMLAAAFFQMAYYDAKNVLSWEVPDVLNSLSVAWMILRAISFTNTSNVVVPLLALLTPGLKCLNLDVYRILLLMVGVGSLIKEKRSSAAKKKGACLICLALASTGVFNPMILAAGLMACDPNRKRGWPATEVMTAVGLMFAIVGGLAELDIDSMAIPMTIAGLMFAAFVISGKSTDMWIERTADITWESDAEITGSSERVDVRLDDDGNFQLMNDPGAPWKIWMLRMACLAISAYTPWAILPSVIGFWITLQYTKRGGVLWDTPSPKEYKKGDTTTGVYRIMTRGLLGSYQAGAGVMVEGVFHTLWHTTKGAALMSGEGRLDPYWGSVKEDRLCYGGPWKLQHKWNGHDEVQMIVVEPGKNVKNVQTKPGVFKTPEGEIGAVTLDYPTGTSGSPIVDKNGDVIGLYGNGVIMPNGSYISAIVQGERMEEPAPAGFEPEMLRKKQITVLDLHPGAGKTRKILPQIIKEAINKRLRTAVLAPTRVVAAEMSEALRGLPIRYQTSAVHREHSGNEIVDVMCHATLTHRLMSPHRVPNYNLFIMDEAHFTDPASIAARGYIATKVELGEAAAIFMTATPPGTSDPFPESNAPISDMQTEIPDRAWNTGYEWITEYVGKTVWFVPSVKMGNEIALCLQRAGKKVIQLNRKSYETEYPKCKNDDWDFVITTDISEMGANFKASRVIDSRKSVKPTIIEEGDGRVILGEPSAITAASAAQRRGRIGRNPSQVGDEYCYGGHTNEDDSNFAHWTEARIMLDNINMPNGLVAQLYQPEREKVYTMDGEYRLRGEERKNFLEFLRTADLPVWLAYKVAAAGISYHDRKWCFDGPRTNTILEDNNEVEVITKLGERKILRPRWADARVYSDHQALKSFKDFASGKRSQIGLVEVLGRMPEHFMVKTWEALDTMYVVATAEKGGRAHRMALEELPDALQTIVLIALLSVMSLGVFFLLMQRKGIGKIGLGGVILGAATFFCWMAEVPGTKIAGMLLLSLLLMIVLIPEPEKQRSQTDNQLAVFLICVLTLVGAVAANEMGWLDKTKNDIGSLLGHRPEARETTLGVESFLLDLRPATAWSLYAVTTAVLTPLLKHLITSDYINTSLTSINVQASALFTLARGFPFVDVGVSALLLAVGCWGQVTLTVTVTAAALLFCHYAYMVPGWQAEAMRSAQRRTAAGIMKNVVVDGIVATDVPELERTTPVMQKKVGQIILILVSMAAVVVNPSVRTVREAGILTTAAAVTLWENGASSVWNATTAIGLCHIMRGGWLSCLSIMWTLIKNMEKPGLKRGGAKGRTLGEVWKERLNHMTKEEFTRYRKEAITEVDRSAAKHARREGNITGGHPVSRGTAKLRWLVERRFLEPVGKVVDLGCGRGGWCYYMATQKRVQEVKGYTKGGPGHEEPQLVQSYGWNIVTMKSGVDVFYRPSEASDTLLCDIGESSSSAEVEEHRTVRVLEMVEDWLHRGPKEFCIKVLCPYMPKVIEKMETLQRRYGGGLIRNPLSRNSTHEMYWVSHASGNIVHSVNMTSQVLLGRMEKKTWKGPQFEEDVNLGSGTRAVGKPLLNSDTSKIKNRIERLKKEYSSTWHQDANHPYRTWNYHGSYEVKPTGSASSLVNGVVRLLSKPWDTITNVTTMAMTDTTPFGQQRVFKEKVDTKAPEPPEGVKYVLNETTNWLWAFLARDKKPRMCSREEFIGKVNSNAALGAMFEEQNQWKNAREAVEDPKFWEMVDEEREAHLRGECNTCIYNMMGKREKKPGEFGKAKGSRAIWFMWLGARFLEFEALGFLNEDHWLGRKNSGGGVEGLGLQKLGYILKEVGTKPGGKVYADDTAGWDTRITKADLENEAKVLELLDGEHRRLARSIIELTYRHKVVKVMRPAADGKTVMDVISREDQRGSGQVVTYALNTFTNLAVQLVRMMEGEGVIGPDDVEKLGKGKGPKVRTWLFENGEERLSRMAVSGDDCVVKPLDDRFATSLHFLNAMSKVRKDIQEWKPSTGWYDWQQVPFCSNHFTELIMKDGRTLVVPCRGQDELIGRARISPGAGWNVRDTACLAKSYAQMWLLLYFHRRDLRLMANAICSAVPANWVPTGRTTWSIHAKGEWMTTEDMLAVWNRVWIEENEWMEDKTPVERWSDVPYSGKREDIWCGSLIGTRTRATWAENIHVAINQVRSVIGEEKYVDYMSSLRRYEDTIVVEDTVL

Usually inhibition stands for how much of the control response was suppressed. The low end stands for a weak effect, the high end for a strong effect. Turning to `COc1ccc(NC(=O)n2ccnc2)cc1`, the inhibition in the experiment with Escherichia coli [1] is less than 15%; in the experiment with Escherichia coli [2], less than 15%; in the experiment on Escherichia coli [3], less than 15%; with Escherichia coli [4], 17%; in experiment [5], less than 15%; in the experiment on Escherichia coli [6], less than 15%. In addition, the inhibition (in experiment [7]; in the experiment on Escherichia coli [8]; with Escherichia coli [10]; in experiment [11]; against Prothrombin (Bos taurus)) was less than 15% throughout. Further, in experiment [9], the Activity is less than 0.1 L/mol/s.
`CCCCC(N)C(=O)OC` (stereo not drawn): the inhibition is less than 15% in the experiment on Escherichia coli [1]; less than 15% in the experiment on Escherichia coli [2]; 18% in the experiment on Escherichia coli [3]; less than 15% in the experiment on Escherichia coli [4]; less than 15% in [5]; 17% with Escherichia coli [6]. Also, the inhibition in [7] is less than 15%; in the experiment on Escherichia coli [8], less than 22%; in the experiment with Escherichia coli [10] it was less than 15%; in experiment [11] it was less than 15%; on Prothrombin (Bos taurus), less than 15%. In [9], the Activity is less than 0.1 L/mol/s.
Turning to `Cc1ccc(NC(=O)CCl)cc1`, the inhibition (in the experiment on Escherichia coli [1]; in the experiment on Escherichia coli [2]; in the experiment with Escherichia coli [3]; with Escherichia coli [4]; in experiment [5]; in the experiment with Escherichia coli [6]) was less than 15% in each case. In addition, the inhibition (in experiment [7]; in the experiment with Escherichia coli [8]; in the experiment on Escherichia coli [10]; in [11]; against Prothrombin (Bos taurus)) was less than 15% throughout. In addition, in experiment [9], the Activity is less than 0.1 L/mol/s.
Take `N#CCC(=O)NCCc1ccccc1`: the inhibition (in the experiment on Escherichia coli [1]; in the experiment on Escherichia coli [2]; in the experiment on Escherichia coli [3]; in the experiment on Escherichia coli [4]; in experiment [5]; in the experiment on Escherichia coli [6]) was less than 15% throughout. In addition, the inhibition in experiment [7] was less than 15%; in the experiment with Escherichia coli [8] it was less than 15%; in the experiment with Escherichia coli [10] it was less than 15%; in experiment [11] it was 22%; at Prothrombin (Bos taurus), less than 15%. For the same compound, the Activity in experiment [9] is less than 0.1 L/mol/s.
`O=C(Nc1ccc([N+](=O)[O-])cc1)n1ccnc1`: the inhibition (in the experiment with Escherichia coli [1]; in the experiment on Escherichia coli [2]; in the experiment on Escherichia coli [3]; in the experiment with Escherichia coli [4]; in experiment [5]; in the experiment with Escherichia coli [6]) was less than 15% throughout. The inhibition (in [7]; with Escherichia coli [8]; in the experiment on Escherichia coli [10]; in experiment [11]; against Prothrombin (Bos taurus)) was less than 15% in each case. The Activity in experiment [9] was less than 0.1 L/mol/s.
With `CNC(=O)CC#N`, the inhibition (in the experiment on Escherichia coli [1]; in the experiment on Escherichia coli [2]; with Escherichia coli [3]; with Escherichia coli [4]; in [5]; with Escherichia coli [6]) was less than 15% in each case. Also, the inhibition (in [7]; in the experiment with Escherichia coli [8]; in the experiment on Escherichia coli [10]; in [11]; against Prothrombin (Bos taurus)) was less than 15% each time. For the same compound, the Activity in experiment [9] was less than 0.1 L/mol/s.
As to `O=C(CCl)Nc1ccc(F)cc1`, the inhibition (in the experiment on Escherichia coli [1]; in the experiment on Escherichia coli [2]; in the experiment with Escherichia coli [3]; in the experiment on Escherichia coli [4]; in experiment [5]; in the experiment on Escherichia coli [6]) was less than 15% in each case. Also, the inhibition (in experiment [7]; with Escherichia coli [8]; with Escherichia coli [10]; in experiment [11]; against Prothrombin (Bos taurus)) was less than 15% in each case. In [9], the Activity is less than 0.1 L/mol/s.
On to `C=CCNC(CCCC)C(=O)OC` (stereo not drawn), for which the inhibition (with Escherichia coli [1]; with Escherichia coli [2]; in the experiment on Escherichia coli [3]; in the experiment with Escherichia coli [4]; in experiment [5]; in the experiment on Escherichia coli [6]) was less than 15% in each case. The inhibition (in experiment [7]; with Escherichia coli [8]; with Escherichia coli [10]; in [11]; against Prothrombin (Bos taurus)) was less than 15% throughout. Further, the Activity in experiment [9] is less than 0.1 L/mol/s.
As to `N#CCC(=O)NC1CCCC1`, the inhibition with Escherichia coli [1] was less than 15%; with Escherichia coli [2] it was less than 15%; with Escherichia coli [3], less than 15%; with Escherichia coli [4], less than 15%; in [5] it was less than 15%; with Escherichia coli [6] it was 16%. Moreover, the inhibition (in experiment [7]; in the experiment with Escherichia coli [8]; with Escherichia coli [10]; in experiment [11]; against Prothrombin (Bos taurus)) was less than 15% throughout. Moreover, the Activity in experiment [9] was less than 0.1 L/mol/s.
Take `C=CCNCCc1ccccc1`: the inhibition (in the experiment on Escherichia coli [1]; in the experiment on Escherichia coli [2]; in the experiment on Escherichia coli [3]; in the experiment on Escherichia coli [4]; in experiment [5]; in the experiment with Escherichia coli [6]) was less than 15% in each case. Besides, the inhibition (in [7]; in the experiment with Escherichia coli [8]; with Escherichia coli [10]; in [11]; on Prothrombin (Bos taurus)) was less than 15% each time. Also, the Activity in [9] is less than 0.1 L/mol/s.
Turning to `C=CCNc1ccc(OC)cc1`, the inhibition (with Escherichia coli [1]; in the experiment on Escherichia coli [2]; in the experiment with Escherichia coli [3]; in the experiment on Escherichia coli [4]; in experiment [5]; in the experiment with Escherichia coli [6]) was less than 15% throughout. Further, the inhibition in experiment [7] is less than 15%; in the experiment on Escherichia coli [8], 20%; in the experiment with Escherichia coli [10] it was less than 15%; in experiment [11] it was less than 15%; on Prothrombin (Bos taurus) it was less than 15%. Further, the Activity in experiment [9] is less than 0.1 L/mol/s.
On to `O=C(CCl)NC1CCCC1`, for which the inhibition (in the experiment with Escherichia coli [1]; with Escherichia coli [2]; in the experiment on Escherichia coli [3]; with Escherichia coli [4]; in experiment [5]; in the experiment with Escherichia coli [6]) was less than 15% each time. The inhibition (in [7]; with Escherichia coli [8]; with Escherichia coli [10]; in [11]; on Prothrombin (Bos taurus)) was less than 15% in each case. Also, the Activity in experiment [9] is less than 0.1 L/mol/s.
As to `COc1ccc(NC(=O)CC#N)cc1`, the inhibition in the experiment on Escherichia coli [1] is less than 15%; in the experiment with Escherichia coli [2], less than 15%; with Escherichia coli [3], less than 15%; in the experiment on Escherichia coli [4], less than 15%; in [5] it was less than 15%; with Escherichia coli [6], 15%. For the same compound, the inhibition in [7] is less than 15%; in the experiment on Escherichia coli [8], less than 15%; in the experiment on Escherichia coli [10], less than 15%; in experiment [11], 16%; against Prothrombin (Bos taurus), less than 15%. In addition, the Activity in experiment [9] is less than 0.1 L/mol/s.
`COc1ccc(NC(=O)CCl)cc1`: the inhibition (with Escherichia coli [1]; in the experiment with Escherichia coli [2]; with Escherichia coli [3]; in the experiment with Escherichia coli [4]; in experiment [5]; in the experiment on Escherichia coli [6]) was less than 15% throughout. The inhibition (in experiment [7]; in the experiment on Escherichia coli [8]; in the experiment on Escherichia coli [10]; in experiment [11]; on Prothrombin (Bos taurus)) was less than 15% throughout. Further, the Activity in [9] was less than 0.1 L/mol/s.
